From PubChem BioAssay AID1453 (NMMLSC, 2008)
The other results are listed elsewhere or left out. Unmarked numbers belong to inactive results.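 Rule for the calls: active = inhibition above 50%; inactive = the rest.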

The compounds below were run against Broad substrate specificity ATP-binding cassette transporter ABCG2 (Homo sapiens) (UniProt Q9UNQ0) (assay: ABCG2 efflux pump inhibitors, confirmation, single point, IgMXP3 cells, ABCB1 counter-screen paired (AID 1453;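 note: 0% = DMSO wells and 100% = nicardipine pump inhibitor wells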)). Details: JC-1 efflux, flow cytometry, at 6.6 µM, hits give high values.
Broad substrate specificity ATP-binding cassette transporter ABCG2 (Homo sapiens), sequence (Q9UNQ0 whole entry, looked up): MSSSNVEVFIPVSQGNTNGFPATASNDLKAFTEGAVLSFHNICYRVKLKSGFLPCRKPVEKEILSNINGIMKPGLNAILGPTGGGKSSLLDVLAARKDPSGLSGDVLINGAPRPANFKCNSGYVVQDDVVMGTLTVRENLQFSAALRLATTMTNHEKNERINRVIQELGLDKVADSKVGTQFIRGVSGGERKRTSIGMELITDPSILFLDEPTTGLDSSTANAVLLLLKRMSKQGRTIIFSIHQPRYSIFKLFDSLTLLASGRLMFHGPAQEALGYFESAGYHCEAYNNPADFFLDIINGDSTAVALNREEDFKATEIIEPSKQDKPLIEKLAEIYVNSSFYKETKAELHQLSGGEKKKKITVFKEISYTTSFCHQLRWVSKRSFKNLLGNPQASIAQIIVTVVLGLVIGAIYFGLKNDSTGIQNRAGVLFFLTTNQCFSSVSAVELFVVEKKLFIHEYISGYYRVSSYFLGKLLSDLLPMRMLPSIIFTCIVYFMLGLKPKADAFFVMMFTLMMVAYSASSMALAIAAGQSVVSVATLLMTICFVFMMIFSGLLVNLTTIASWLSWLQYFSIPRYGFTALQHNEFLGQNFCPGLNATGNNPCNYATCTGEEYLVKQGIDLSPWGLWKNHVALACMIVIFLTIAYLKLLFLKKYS
In short: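 Material – drug-resistant IgMXP3 cells expressing human ABCG2 · Reagent – JC-1 substrate · Dosing – single test compound dose, 6.6 µM final · Incubation – 10 min exposure at 25 °C · Signal – high-throughput flow cytometry, JC-1 green median fluorescence, 530 ± 20 nm · Read-out – percent pump inhibition versus DMSO and nicardipine · Controls – nicardipine high, DMSO low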
With COc1ccc(C)cc1NC(=O)C(Sc1ccccc1)c1ccccc1 (stereo not drawn) the inhibition was 10.9%.
Compound CCOC(=O)c1sc(NC(=O)CSc2nnc(-c3ccco3)o2)c(C(=O)OCC)c1C has an inhibition of 37%.
Cc1ccc(-n2c(SCC(=O)Nc3ncc(Cl)cc3Cl)nc3ccccc32)cc1 showed an inhibition of 28.9%.
Compound C=CCn1c(SCCOc2ccc(OC)cc2)nnc1C(NC(=O)c1ccc(OC)cc1)C(C)C (stereo not drawn) has an inhibition of 15.5%.
Cc1ccc(OCC(O)CN2CCN(CC(O)COc3ccc(C)cc3Cl)CC2)c(Cl)c1 (stereo not drawn) showed an inhibition of 8.02%.
In the case of C/C(=N\Nc1ncc(Cl)cc1Cl)c1ccc(S(=O)(=O)NCc2ccco2)cc1, the inhibition is reported as 21.6%.
In the case of COc1ccc(-n2c(C)cc(C(=O)COC(=O)c3cc(OC)c(OC)cc3NC(=O)c3cccs3)c2C)cc1, the inhibition is reported as 14.8%.
With COc1cccc(NC(=O)c2ccc(Cn3cc([N+](=O)[O-])cn3)o2)c1 the inhibition was 21.8%.
Cc1cccc2cc(CN(Cc3cccs3)C(c3nnnn3C3CCCC3)C(C)C)c(=O)[nH]c12 (stereo not drawn) showed an inhibition of 39.9%.
CCN1/C(=C/c2ccc3ccc(C)cc3[n+]2CC)Sc2ccccc21 was tested, and the inhibition was 31.6%.
In the case of O=C(Cc1c[nH]c2ccccc12)N/N=C/c1cccc(F)c1, the inhibition is reported as 19.6%.
In the case of Cc1c(CCOC(=O)CC23CC4CC(CC(C)(C4)C2)C3)sc[n+]1Cc1ccc([N+](=O)[O-])cc1, the inhibition is reported as 27.4%.
Work on CCOCC(=O)Nc1sc2c(c1C(=O)OCC)CCCC2 yielded an inhibition of 38.7%.
